Laboratory results published in ChEMBL document CHEMBL4411297, “Discovery, synthesis and anti-atherosclerotic activities of a novel selective sphingomyelin synthase 2 inhibitor” (Eur J Med Chem, 2019).
pIC50: −log10 of the molar value. Calls of active or inactive are those of the source. No cut-off for these calls is given here.

What was measured:
[1] = target: T1, Phosphatidylcholine:ceramide cholinephosphotransferase 2 (Mus musculus) (UniProt Q9D4B1); assay: Inhibition of SMS2 in C57BL/6J mouse bone marrow derived macrophages after 17 hrs
T1 sequence (whole entry): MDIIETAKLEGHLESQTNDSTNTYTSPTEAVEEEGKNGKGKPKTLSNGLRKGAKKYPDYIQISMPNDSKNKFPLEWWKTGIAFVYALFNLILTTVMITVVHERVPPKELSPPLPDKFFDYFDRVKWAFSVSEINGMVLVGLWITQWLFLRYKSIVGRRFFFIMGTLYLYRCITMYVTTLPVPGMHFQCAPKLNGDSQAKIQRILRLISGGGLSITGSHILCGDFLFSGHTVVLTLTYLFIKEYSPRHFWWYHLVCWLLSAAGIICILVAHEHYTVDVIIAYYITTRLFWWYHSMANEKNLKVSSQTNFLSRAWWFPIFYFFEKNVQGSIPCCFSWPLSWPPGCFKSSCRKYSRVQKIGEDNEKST

[2] = Apparent oral clearance in C57BL/6J mouse at 100 mg/kg/day, ig by HPLC-MS/MS analysis; assay type: ADME, organism-based; settings: in vivo
Outline: (§1)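 Male C57BL/6J mice, six to eight weeks old, about 20 g, fasted 12 h with free water. Given a single intragastric dose of 25, 50 or 100 mg/kg in 10% DMSO/30% PEG-100/0.9% NaCl. Blood taken retro-orbitally at 5 min to 8 h. Plasma protein-precipitated with methanol plus internal standard, then HPLC-MS/MS on a C18 column. Noncompartmental analysis, n = 6.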

[3] = Tmax in C57BL/6J mouse at 100 mg/kg/day, ig by HPLC-MS/MS analysis; assay type: ADME, organism-based; settings: in vivo, po
Outline: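 Male C57BL/6J mice (6–8 weeks, ~20 g), fasted 12 h, given a single intragastric dose of 25, 50 or 100 mg/kg in 10% DMSO/30% PEG/0.9% NaCl. Retro-orbital blood at 5 min to 8 h; plasma protein-precipitated with methanol plus internal standard, assayed by LC-MS/MS; noncompartmental analysis. Mean ± SD, n = 6.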

[4] = tested on: Mus musculus; assay: Anti-atherosclerotic activity in apoE knockout mouse fed with western-type diet assessed as reduction in CD11b+/Ly6C++/Ly6G+ dendritic cells at 12.5 mg/kg/day, ig for 7 weeks by flow cytometric analysis relative to control; assay type: functional; design: scale not given: the % may be the effect or the level left
Outline: (§2)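 ApoE KO mice started at 8 weeks old on Western-type diet for 6 weeks. Then dosed by gavage daily with vehicle, 12.5 or 40 mg/kg for 7 weeks with the diet continued, 10 mice per group. Blood single-cell suspensions stained with antibodies in PBS and analysed by flow cytometry. Mean ± SD, n = 5.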

[5] = tested on: Mus musculus; assay: Down regulation of sphingomyelin levels in C57BL/6J mouse plasma at 100 mg/kg/day, ig qd for 7 days measured on day 3 and 7; assay type: functional, organism-based
Outline: (§3)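 C57BL/6J mice dosed by gavage at 100 mg/kg once daily for 7 days. Plasma SM sampled on days 0, 3 and 7. Plasma ALT and AST measured on day 7 by automated analyzer. Compared with vehicle, n = 10.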

[6] = tested on: Mus musculus; assay: Effect on plasma ALT level in apoE knockout mouse fed with western-type diet at 12.5 to 40 mg/kg/day, ig for 7 weeks; assay type: ADME, organism-based; settings: in vivo, po, 1176 h
Outline: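 ApoE KO mice on Western-type diet, dosed by gavage at 12.5 or 40 mg/kg/day for 7 weeks, n = 10. Blood collected at 20 weeks of age. Plasma SM measured by a previously reported method. ALT and AST read on an automated biochemical analyzer.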

[7] = tested on: Mus musculus; assay: Anti-atherosclerotic activity in apoE knockout mouse fed with western-type diet assessed as reduction in lymphocyte count at 12.5 mg/kg/day, ig for 7 weeks by flow cytometric analysis relative to control; assay type: functional; design: scale not given: the % may be the effect or the level left; outline: as §2
[8] = Cmax in C57BL/6J mouse at 100 mg/kg/day, ig by HPLC-MS/MS analysis; assay type: ADME, organism-based; design: dose 100 mg/kg/day, route intragastric; settings: in vivo, po; outline: as §1
[9] = tested on: Mus musculus; assay: Effect on plasma ALT levels in C57BL/6J mouse at 100 mg/kg/day, ig qd for 7 days measured on day 7; assay type: ADME, organism-based; settings: in vivo, po, 168 h; outline: as §3
[10] = target: T2, Phosphatidylcholine:ceramide cholinephosphotransferase 2 (Homo sapiens, UniProt Q8NHU3); assay: Inhibition of SMS2 (unknown origin) over-expressed in H5 insect cell lysate using C6-NBD-Ceramide and DMPC as substrates preincubated for 30 mins followed by substrate addition and measured after 2 hrs by TLC or HPLC method; assay type: subcellular
T2 sequence (Q8NHU3 whole entry): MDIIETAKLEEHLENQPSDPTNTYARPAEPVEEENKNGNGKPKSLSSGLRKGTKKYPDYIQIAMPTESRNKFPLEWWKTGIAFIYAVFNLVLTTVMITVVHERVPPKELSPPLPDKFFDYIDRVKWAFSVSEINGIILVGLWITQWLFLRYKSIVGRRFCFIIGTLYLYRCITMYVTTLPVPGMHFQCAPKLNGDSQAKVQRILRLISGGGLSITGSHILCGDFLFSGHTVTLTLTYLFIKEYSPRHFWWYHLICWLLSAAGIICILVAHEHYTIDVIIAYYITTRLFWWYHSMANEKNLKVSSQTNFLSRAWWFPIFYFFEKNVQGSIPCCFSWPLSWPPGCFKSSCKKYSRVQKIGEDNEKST

[11] = tested on: Mus musculus; assay: Anti-atherosclerotic activity in apoE knockout mouse fed with western-type diet assessed as reduction in CD4+/CD8+ cell ratio at 12.5 mg/kg/day, ig for 7 weeks by flow cytometric analysis relative to control; assay type: functional; design: scale not given: the % may be the effect or the level left; outline: as §2
[12] = Half life in C57BL/6J mouse at 100 mg/kg/day, ig by HPLC-MS/MS analysis; assay type: ADME, organism-based; settings: in vivo, po; outline: as §1
[13] = tested on: Mus musculus; assay: Anti-atherosclerotic activity in apoE knockout mouse fed with western-type diet assessed as reduction in liver SMS activity at 40 mg/kg/day, ig for 7 weeks relative to control; assay type: functional; design: scale not given: the % may be the effect or the level left
Outline: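 ApoE KO mice on Western-type diet, dosed by gavage at 12.5 or 40 mg/kg/day for 7 weeks, n = 10. Liver homogenized at 200 mg/ml in 50 mM Tris-HCl pH 7.4, 1 mM EDTA, 250 mM sucrose. C6-NBD-ceramide and DMPC added, incubated at 37 °C, quenched with ethanol. Product read by TLC or HPLC, relative to vehicle.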

[14] = tested on: Mus musculus; assay: Anti-atherosclerotic activity in apoE knockout mouse fed with western-type diet assessed as reduction in macrophage content at 12.5 mg/kg/day, ig for 7 weeks by immunostaining assay relative to control; assay type: functional; design: scale not given: the % may be the effect or the level left
Outline: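 ApoE KO mice on Western-type diet, dosed by gavage at 12.5 or 40 mg/kg/day for 7 weeks. Aortic root sections 4 µm thick immunostained with MOMA-2: primary antibody 1 h at room temperature, biotinylated secondary, HRP-streptavidin, DAB, hematoxylin counterstain. Stained area quantified and expressed relative to vehicle.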

[15] = tested on: Mus musculus; assay: Anti-atherosclerotic activity in apoE knockout mouse fed with western-type diet assessed as reduction in CD4+/CD8+ cell ratio at 40 mg/kg/day, ig for 7 weeks by flow cytometric analysis relative to control; assay type: functional; design: scale not given: the % may be the effect or the level left; outline: as §2
[16] = Dose normalized AUC (0 to 8 hrs) in C57BL/6J mouse at 25 mg/kg/day, ig by HPLC-MS/MS analysis; assay type: ADME, organism-based; settings: in vivo, po; outline: as §1
[17] = Apparent oral clearance in C57BL/6J mouse at 50 mg/kg/day, ig by HPLC-MS/MS analysis; assay type: ADME, organism-based; settings: in vivo; outline: as §1

inhibition [1]: Dose-dependent effect
CL/F [2]: 143 mL/min
Tmax [3]: 6 min
Cmax [8]: 14100 ng/mL
pIC50 [10]: 6.06
half-life [12]: 2.51 h
AUC/dose [16]: 0.08 µg·h/mL
CL/F [17]: 180 mL/min
Structure (SMILES): CCc1ccccc1COc1ccccc1C(=O)Nc1cccnc1
Activity [4]: 16%
Activity [5]: Active
Activity [6]: Non-Toxic
Activity [7]: 21%
Activity [9]: Non-Toxic
Activity [11]: 34%
Activity [13]: 39%
Activity [14]: 28%
Activity [15]: 37%
